# Experimental data reported in ChEMBL document CHEMBL1124766, “Novel benzamides as selective and potent gastric prokinetic agents. 1. Synthesis and structure-activity relationships of N-[(2-morpholinyl)alkyl]benzamides” (1990).
# Columns and labels:
# Rattus norvegicus [1] = experiment: Evaluated for the effects on the gastric emptying rates of phenol red semisolid meal through the stomach in rats, at a dose of 2.0 mg/Kg administered perorally.; format: functional
# In short: (§1)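 Mice or rats fasted 18 h. Compound suspended in 0.5% tragacanth given orally 60 min before a gavaged meal of 0.05% phenol red in 1.5% aqueous methylcellulose (0.2 mL/mouse, 1.5 mL/rat). Animals killed 15 min later; phenol red left in stomach measured (Scarpignato method). Emptying expressed as % enhancement over tragacanth-control mean; Duncan's multiple range test.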
# [2] = molecular target: D(2) dopamine receptor (Canis lupus familiaris) (UniProt Q9GJU1); experiment: Evaluated for the dopamine D2 receptor antagonistic activity (antagonism of the apomorphine-induced emesis in dogs) at a dose of 3.0 mg/kg administered perorally (po).; format: functional, organism-based; design: dose 3 mg/kg
# In short: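 Male beagle dogs (10-16 kg), groups of three to six, pretreated with test compound; 2 h later apomorphine hydrochloride 0.3 mg/kg s.c.; emetic episodes counted over 1 h. Modified Janssen method.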
# Mus musculus [3] = experiment: Evaluated for the effects on the gastric emptying rates of phenol red semisolid meal through the stomach in mouse, at a dose of 0.5 mg/kg administered perorally; format: functional; settings: route oral; in short: as §1
# Mus musculus [4] = experiment: Evaluated for the effects on the gastric emptying rates of phenol red semisolid meal through the stomach in mouse, at a dose of 1 mg/kg administered perorally; format: functional; settings: route oral; in short: as §1
# Mus musculus [5] = experiment: Evaluated for the effects on the gastric emptying rates of phenol red semisolid meal through the stomach in mouse, at a dose of 2 mg/kg administered perorally; format: functional; settings: route oral; in short: as §1
# Mus musculus [6] = experiment: Evaluated for the effects on the gastric emptying rates of phenol red semisolid meal through the stomach in mouse, at a dose of 5 mg/kg administered perorally; format: functional; settings: route oral; in short: as §1
# Rattus norvegicus [7] = experiment: Evaluated for the effects on the gastric emptying rates of resin pellets solid meal through the stomach in rats, at a dose of 2.0 mg/kg administered perorally; format: functional; settings: route oral
# In short: (§2)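 Rats fasted 18 h. Compound suspended in 0.5% tragacanth given orally 30 min before 40 resin pellets (Amberlite IRA-93, 1-mm) are delivered into the stomach by tube. Animals killed 1 h later and pellets remaining in the stomach counted (Jacoby method). Result given as % enhancement over tragacanth-control mean; Duncan's multiple range test.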
# Rattus norvegicus [8] = experiment: Evaluated for the effects on the gastric emptying rates of resin pellets solid meal through the stomach in rats, at a dose of 5.0 mg/kg administered perorally; format: functional; settings: route oral; in short: as §2
# Rattus norvegicus [9] = experiment: Evaluated for the effects on the gastric emptying rates of phenol red semisolid meal through the stomach in rats, at a dose of 5.0 mg/kg administered perorally; format: functional; settings: route oral; in short: as §1
# Rattus norvegicus [10] = experiment: Evaluated for the effects on the gastric emptying rates of phenol red semisolid meal through the stomach in rats, at a dose of 0.5 mg/kg administered perorally; format: functional; settings: route oral; in short: as §1
# Rattus norvegicus [11] = experiment: Evaluated for the effects on the gastric emptying rates of phenol red semisolid meal through the stomach in rats, at a dose of 10.0 mg/kg administered perorally; format: functional; settings: route oral; in short: as §1
# Rattus norvegicus [12] = experiment: Evaluated for the effects on the gastric emptying rates of phenol red semisolid meal through the stomach in rats, at a dose of 2.0 mg/kg administered perorally; format: functional; settings: route oral; in short: as §1
# Rattus norvegicus [13] = experiment: Evaluated for the effects on the gastric emptying rates of resin pellets solid meal through the stomach in rats, at a dose of 10 mg/kg administered perorally; format: functional; settings: route oral; in short: as §2
# [14] = molecular target: D(2) dopamine receptor (Canis lupus familiaris) (UniProt Q9GJU1); settings: 3.0 mg/kg
# Mus musculus [15] = experiment: Evaluated for the effects on the gastric emptying rates of phenol red semisolid meal through the stomach in mouse, at a dose of 2 mg/kg administered perorally (po); (p<0.01); format: functional; in short: as §1
# [16] = test system: dopamine D2 receptor (Canis familiaris); experiment: Evaluated for the dopamine D2 receptor antagonistic activity (antagonism of apomorphine-induced emesis in dogs) at a dose of 3.0 mg/kg administered perorally; settings: Canis lupus familiaris
# Mus musculus [17] = experiment: Evaluated for the effects on the gastric emptying rates of phenol red semisolid meal through the stomach in mouse, at a dose of 1 mg/Kg administered perorally; format: functional; in short: as §1
# Mus musculus [18] = experiment: Evaluated for the effects on the gastric emptying rates of phenol red semisolid meal through the stomach in mouse, at a dose of 2 mg/Kg administered perorally; format: functional; in short: as §1
# Mus musculus [19] = experiment: Evaluated for the effects on the gastric emptying rates of phenol red semisolid meal through the stomach in mouse, at a dose of 5 mg/Kg administered perorally; format: functional; in short: as §1
# Mus musculus [20] = experiment: Evaluated for the effects on the gastric emptying rates of phenol red semisolid meal through the stomach in mouse, at a dose of 0.5 mg/Kg administered perorally; format: functional; in short: as §1
# Rattus norvegicus [21] = experiment: Evaluated for the effects on the gastric emptying rates of resin pellets solid meal through the stomach in rats, at a dose of 5.0 mg/Kg administered perorally; format: functional; in short: as §2
# Rattus norvegicus [22] = experiment: Evaluated for the effects on the gastric emptying rates of phenol red semisolid meal through the stomach in rats, at a dose of 5.0 mg/Kg administered perorally; format: functional; in short: as §1
# Rattus norvegicus [23] = experiment: Evaluated for the effects on the gastric emptying rates of resin pellets solid meal through the stomach in rats, at a dose of 10 mg/Kg administered perorally; format: functional; in short: as §2
# Rattus norvegicus [24] = experiment: Evaluated for the effects on the gastric emptying rates of resin pellets solid meal through the stomach in rats, at a dose of 2.0 mg/Kg administered perorally; format: functional; in short: as §2
# Rattus norvegicus [25] = experiment: Evaluated for the effects on the gastric emptying rates of phenol red semisolid meal through the stomach in rats, at a dose of 0.5 mg/Kg administered perorally; format: functional; in short: as §1
# Rattus norvegicus [26] = experiment: Evaluated for the effects on the gastric emptying rates of phenol red semisolid meal through the stomach in rats, at a dose of 10.0 mg/Kg administered perorally; format: functional; in short: as §1
# Sequence of D(2) dopamine receptor (Canis lupus familiaris) (Q9GJU1 whole entry): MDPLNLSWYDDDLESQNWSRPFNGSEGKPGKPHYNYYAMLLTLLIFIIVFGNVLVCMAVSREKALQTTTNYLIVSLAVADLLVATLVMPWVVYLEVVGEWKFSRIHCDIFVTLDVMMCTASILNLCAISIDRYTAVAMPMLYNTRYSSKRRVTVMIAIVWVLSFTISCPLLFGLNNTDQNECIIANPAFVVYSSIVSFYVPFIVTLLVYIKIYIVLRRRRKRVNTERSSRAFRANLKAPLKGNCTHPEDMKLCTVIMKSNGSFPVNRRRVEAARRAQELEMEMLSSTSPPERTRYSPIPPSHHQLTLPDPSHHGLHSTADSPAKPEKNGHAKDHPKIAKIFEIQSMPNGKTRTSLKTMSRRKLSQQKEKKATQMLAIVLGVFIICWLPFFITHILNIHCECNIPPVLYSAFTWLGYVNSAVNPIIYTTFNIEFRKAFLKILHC
smiles,measurement,setting,value
COc1cc(N)c(Cl)cc1C(=O)NCC1CN(Cc2ccccc2)CCO1.Cl (stereo not drawn),GE,Rattus norvegicus [1],39%
Nc1ccc(C(=O)NCC2CN(Cc3ccccc3)CCO2)cc1Cl.O=C(O)C(=O)O (stereo not drawn),GE,Rattus norvegicus [1],30%
CN(C)c1c(Cl)cc(C(=O)NCC2CN(Cc3ccccc3)CCO2)c(O)c1Cl.O=C(O)C(=O)O (stereo not drawn),GE,Rattus norvegicus [1],14%
COc1cc(C(=O)NCC2CN(Cc3ccccc3)CCO2)cc(OC)c1OC.O=C(O)C(=O)O (stereo not drawn),GE,Rattus norvegicus [1],11%
CCOc1cc(N)c(Cl)cc1C(=O)NCCC1CN(Cc2ccccc2)CCO1 (stereo not drawn),GE,Rattus norvegicus [1],45%
CCOc1ccc(S(N)(=O)=O)cc1C(=O)NCC1CN(Cc2ccccc2)CCO1 (stereo not drawn),GE,Rattus norvegicus [1],19%
CCSc1ccc(S(N)(=O)=O)cc1C(=O)NCC1CN(Cc2ccccc2)CCO1 (stereo not drawn),GE,Rattus norvegicus [1],27%
CCOc1cc(N(C)C)c(Cl)cc1C(=O)NCC1CN(Cc2ccccc2)CCO1.O=C(O)C(=O)O (stereo not drawn),GE,Rattus norvegicus [1],51%
COc1cc(N(C)C)c(Cl)cc1C(=O)NCC1CN(Cc2ccccc2)CCO1.O=C(O)/C=C/C(=O)O (stereo not drawn),inhibition,[2],0%
same,GE,Mus musculus [3],7%
same,GE,Mus musculus [4],33%
same,GE,Mus musculus [5],43%
same,GE,Mus musculus [6],43%
same,GE,Rattus norvegicus [7],15%
same,GE,Rattus norvegicus [8],5%
same,GE,Rattus norvegicus [9],47%
same,GE,Rattus norvegicus [10],27%
same,GE,Rattus norvegicus [11],49%
same,GE,Rattus norvegicus [12],52%
COc1ccc(Cl)cc1C(=O)NCC1CN(Cc2ccccc2)CCO1.Cl (stereo not drawn),GE,Rattus norvegicus [1],19%
CCOc1cc(N)c(Cl)cc1C(=O)NCCCC1CN(Cc2ccccc2)CCO1 (stereo not drawn),GE,Rattus norvegicus [1],18%
O=C(NCC1CN(Cc2ccccc2)CCO1)c1cccc2c1OCO2.O=C(O)/C=C/C(=O)O (stereo not drawn),GE,Rattus norvegicus [1],30%
COc1cc(N)c(Cl)cc1C(=O)OCC1CN(Cc2ccccc2)CCO1 (stereo not drawn),GE,Rattus norvegicus [1],17%
COc1cc(N)c(Cl)cc1C(=O)NCCCC1CN(Cc2ccccc2)CCO1.O=C(O)C(=O)O (stereo not drawn),GE,Rattus norvegicus [1],23%
CNc1cc(OC)c(C(=O)NCC2CN(Cc3ccccc3)CCO2)cc1Cl.O=C(O)/C=C/C(=O)O (stereo not drawn),GE,Rattus norvegicus [1],14%
COc1c(Cl)cc(Cl)c(OC)c1C(=O)NCC1CN(Cc2ccccc2)CCO1 (stereo not drawn),GE,Rattus norvegicus [1],4%
CCN(CC)CCNC(=O)c1cc(Cl)c(N)cc1OC [METOCLOPRAMIDE],GE,Mus musculus [4],-10%
same,GE,Mus musculus [5],20%
same,GE,Mus musculus [6],28%
same,GE,Rattus norvegicus [8],23%
same,GE,Rattus norvegicus [9],26%
same,GE,Rattus norvegicus [13],43%
same,GE,Rattus norvegicus [11],31%
same,GE,Rattus norvegicus [12],21%
same,inhibition,[14],100%
CN(C)c1cc(O)c(C(=O)NCC2CN(Cc3ccccc3)CCO2)cc1Cl.O=C(O)C(=O)O (stereo not drawn),GE,Rattus norvegicus [1],27%
COc1cc(Cl)c(N)cc1C(=O)NCC1CN(Cc2ccccc2)CCO1 (stereo not drawn),GE,Rattus norvegicus [1],10%
COc1cc(N)ccc1C(=O)NCC1CN(Cc2ccccc2)CCO1 (stereo not drawn),GE,Rattus norvegicus [1],11%
COc1cc(N)c([N+](=O)[O-])cc1C(=O)NCC1CN(Cc2ccccc2)CCO1.O (stereo not drawn),GE,Rattus norvegicus [1],14%
O=C(NCC1CN(Cc2ccccc2)CCO1)c1c(F)c(F)c(F)c(F)c1F.O=C(O)C(=O)O (stereo not drawn),GE,Rattus norvegicus [1],9%
COc1ccc(S(N)(=O)=O)cc1C(=O)NCC1CN(Cc2ccccc2)CCO1 (stereo not drawn),GE,Rattus norvegicus [1],24%
CCOc1cc(N)c(Cl)cc1C(=O)NCC1CN(Cc2ccccc2)CCO1.O (stereo not drawn),inhibition,[2],5%
same,GE,Mus musculus [3],35%
same,GE,Mus musculus [4],23%
same,GE,Mus musculus [15],52%
same,GE,Mus musculus [6],38%
same,GE,Rattus norvegicus [7],58%
same,GE,Rattus norvegicus [8],76%
same,GE,Rattus norvegicus [9],56%
same,GE,Rattus norvegicus [10],34%
same,GE,Rattus norvegicus [11],49%
same,GE,Rattus norvegicus [12],54%
COc1cc(Cl)ccc1C(=O)NCC1CN(Cc2ccccc2)CCO1.Cl (stereo not drawn),GE,Rattus norvegicus [1],23%
Nc1cc(O)c(C(=O)NCC2CN(Cc3ccccc3)CCO2)cc1Cl.O (stereo not drawn),GE,Rattus norvegicus [1],36%
NS(=O)(=O)c1ccc(Cl)c(C(=O)NCC2CN(Cc3ccccc3)CCO2)c1 (stereo not drawn),GE,Rattus norvegicus [1],18%
COc1cc(N)c(Cl)cc1C(=O)N(C)CC1CN(Cc2ccccc2)CCO1.O=C(O)/C=C/C(=O)O (stereo not drawn),GE,Rattus norvegicus [1],15%
COc1cc(N)c(Cl)cc1C(=O)NCCC1CN(Cc2ccccc2)CCO1.O=C(O)/C=C/C(=O)O (stereo not drawn),GE,Rattus norvegicus [1],35%
O=C(NCC1CN(Cc2ccccc2)CCO1)c1ccc2c(c1)OCO2.O=C(O)/C=C/C(=O)O (stereo not drawn),GE,Rattus norvegicus [1],34%
COc1cc(N)c(Cl)cc1C(=O)NC1CCN(CCCOc2ccc(F)cc2)CC1OC (stereo not drawn) [CISAPRIDE],GE,Mus musculus [3],24%
same,GE,Mus musculus [4],29%
same,GE,Mus musculus [5],36%
same,GE,Mus musculus [6],38%
same,GE,Rattus norvegicus [9],50%
same,GE,Rattus norvegicus [10],14%
same,GE,Rattus norvegicus [11],43%
same,GE,Rattus norvegicus [12],47%
COc1cc(N)c(Br)cc1C(=O)NCC1CN(Cc2ccccc2)CCO1 (stereo not drawn),GE,Rattus norvegicus [1],10%
COc1cc(NC(C)=O)ccc1C(=O)NCC1CN(Cc2ccccc2)CCO1.O (stereo not drawn),GE,Rattus norvegicus [1],24%
COc1cc(N)c(Cl)cc1C(=O)NCC1CN(Cc2ccccc2)CCO1 (stereo not drawn) [listing 1 of 2 here],inhibition,[16],4%
COc1cc(N)c(Cl)cc1C(=O)NCC1CN(Cc2ccccc2)CCO1 (stereo not drawn) [listing 2 of 2 here],GE,Mus musculus [17],49%
same,GE,Mus musculus [18],46%
same,GE,Mus musculus [19],68%
same,GE,Mus musculus [20],50%
same,GE,Rattus norvegicus [21],70%
same,GE,Rattus norvegicus [22],35%
same,GE,Rattus norvegicus [23],78%
same,GE,Rattus norvegicus [24],49%
same,GE,Rattus norvegicus [25],18%
same,GE,Rattus norvegicus [26],52%
same,GE,Rattus norvegicus [1],26%
CCN(CC)c1cc(OC)c(C(=O)NCC2CN(Cc3ccccc3)CCO2)cc1Cl.O=C(O)C(=O)O (stereo not drawn),GE,Rattus norvegicus [1],21%
COc1ccccc1C(=O)NCC1CN(Cc2ccccc2)CCO1.O=C(O)/C=C/C(=O)O (stereo not drawn),GE,Rattus norvegicus [1],17%
CC(=O)Nc1cc(O)c(C(=O)NCC2CN(Cc3ccccc3)CCO2)cc1Cl (stereo not drawn),GE,Rattus norvegicus [1],11%
